Source: article PMC9389373 (RSC Advances, 2022)
pIC50: −log10 of the molar value.

Experiments:
MCF-7 = test: MTT cytotoxicity assay, MCF-7; assay type: cell-based; conditions: Homo sapiens, MCF7, read-out: IC50, μM MCF-7
Summary of the method: (§1)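 Cells came from the National Cancer Institute, Cairo, and were grown in RPMI-1640 with L-glutamine, 10% FBS and 1% penicillin-streptomycin at 37 °C, 5% CO2. Plated in triplicate in 96-well plates (5 × 10^4 cells). Next day, exposed to test compound at 0.01, 0.1, 1, 10 and 100 μM (48 h stated for MDA-MB-231 and MCF-10A). MTT added for 3 h; absorbance read; viability relative to control; IC50 derived.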

MDA-MB-231 = test: MTT cytotoxicity assay, MDA-MB-231; assay type: cell-based; conditions: read-out: IC50, μM MDA-MB-231, average of three independent trials
Summary of the method: as §1

PARP-1 = PARP-1 (Homo sapiens, UniProt P09874); test: PARP-1 enzyme inhibition assay; assay type: biochemical
EGFR = EGFR (Homo sapiens, UniProt P00533); test: EGFR inhibition, ADP-Glo kinase assay; assay type: biochemical
MCF-10A = test: MTT cytotoxicity assay, normal breast cells MCF-10A; assay type: cell-based; conditions: Homo sapiens
Summary of the method: as §1

MDA-MB-231 cells [1] = test: Annexin V/PI staining flow cytometry, apoptosis-necrosis assessment; assay type: cell-based; conditions: 8i at 0.12 μM, 48 h
Summary of the method: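 MDA-MB-231 cells seeded overnight in 6-well plates (3–5 × 10^5 cells/well), then exposed to test compound for 48 h. Stained 30 min in the dark in Annexin binding buffer (25 mM CaCl2, 1.4 M NaCl, 0.1 M Hepes/NaOH, pH 7.4) with Annexin V-FITC (1:100) and PI (10 μg mL−1). Analysed by flow cytometry: Q1 necrosis, Q2 late apoptosis, Q4 early apoptosis.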

MDA-MB-231 cells [2] = test: RT-PCR gene expression of apoptosis-related genes; assay type: cell-based; conditions: 8i at 0.12 μM, 48 h, untreated control = 1
MDA-MB-231 cells [3] = test: DNA-aided cell cycle analysis by flow cytometry; assay type: cell-based; conditions: 8i at 0.12 μM, 48 h; control 9.83%
[4] = five concentrations, sigmoidal nonlinear regression

Sequence of EGFR (P00533 25-1210): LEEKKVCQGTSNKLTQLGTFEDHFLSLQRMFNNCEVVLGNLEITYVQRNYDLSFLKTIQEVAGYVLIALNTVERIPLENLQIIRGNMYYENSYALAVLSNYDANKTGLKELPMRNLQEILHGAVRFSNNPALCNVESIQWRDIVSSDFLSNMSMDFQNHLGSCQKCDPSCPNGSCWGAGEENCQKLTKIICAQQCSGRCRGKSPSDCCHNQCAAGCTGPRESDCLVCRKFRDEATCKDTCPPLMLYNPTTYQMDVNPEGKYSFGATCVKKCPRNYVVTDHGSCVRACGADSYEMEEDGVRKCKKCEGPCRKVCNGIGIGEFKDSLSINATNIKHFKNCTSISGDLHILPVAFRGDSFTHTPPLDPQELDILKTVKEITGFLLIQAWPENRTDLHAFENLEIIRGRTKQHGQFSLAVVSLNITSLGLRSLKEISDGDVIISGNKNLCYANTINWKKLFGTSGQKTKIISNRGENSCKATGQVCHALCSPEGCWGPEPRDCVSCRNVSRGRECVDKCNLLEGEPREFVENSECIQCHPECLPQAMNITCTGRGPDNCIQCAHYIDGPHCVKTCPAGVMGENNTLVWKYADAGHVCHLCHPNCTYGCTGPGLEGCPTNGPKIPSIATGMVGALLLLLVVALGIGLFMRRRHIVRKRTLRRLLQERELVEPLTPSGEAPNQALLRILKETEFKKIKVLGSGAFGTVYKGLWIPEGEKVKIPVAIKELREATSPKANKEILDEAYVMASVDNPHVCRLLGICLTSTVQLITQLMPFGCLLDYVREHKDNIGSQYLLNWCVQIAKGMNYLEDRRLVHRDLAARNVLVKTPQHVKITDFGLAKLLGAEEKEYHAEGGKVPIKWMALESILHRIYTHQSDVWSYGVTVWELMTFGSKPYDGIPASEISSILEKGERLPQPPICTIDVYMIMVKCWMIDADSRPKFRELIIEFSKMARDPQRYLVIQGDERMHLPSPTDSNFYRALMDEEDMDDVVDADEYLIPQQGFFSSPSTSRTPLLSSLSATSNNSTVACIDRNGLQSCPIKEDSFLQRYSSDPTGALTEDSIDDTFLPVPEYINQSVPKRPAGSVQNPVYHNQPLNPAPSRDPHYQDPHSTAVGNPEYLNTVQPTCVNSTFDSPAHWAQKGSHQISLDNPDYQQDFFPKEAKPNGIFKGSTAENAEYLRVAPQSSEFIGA
Sequence of PARP-1 (P09874 whole entry): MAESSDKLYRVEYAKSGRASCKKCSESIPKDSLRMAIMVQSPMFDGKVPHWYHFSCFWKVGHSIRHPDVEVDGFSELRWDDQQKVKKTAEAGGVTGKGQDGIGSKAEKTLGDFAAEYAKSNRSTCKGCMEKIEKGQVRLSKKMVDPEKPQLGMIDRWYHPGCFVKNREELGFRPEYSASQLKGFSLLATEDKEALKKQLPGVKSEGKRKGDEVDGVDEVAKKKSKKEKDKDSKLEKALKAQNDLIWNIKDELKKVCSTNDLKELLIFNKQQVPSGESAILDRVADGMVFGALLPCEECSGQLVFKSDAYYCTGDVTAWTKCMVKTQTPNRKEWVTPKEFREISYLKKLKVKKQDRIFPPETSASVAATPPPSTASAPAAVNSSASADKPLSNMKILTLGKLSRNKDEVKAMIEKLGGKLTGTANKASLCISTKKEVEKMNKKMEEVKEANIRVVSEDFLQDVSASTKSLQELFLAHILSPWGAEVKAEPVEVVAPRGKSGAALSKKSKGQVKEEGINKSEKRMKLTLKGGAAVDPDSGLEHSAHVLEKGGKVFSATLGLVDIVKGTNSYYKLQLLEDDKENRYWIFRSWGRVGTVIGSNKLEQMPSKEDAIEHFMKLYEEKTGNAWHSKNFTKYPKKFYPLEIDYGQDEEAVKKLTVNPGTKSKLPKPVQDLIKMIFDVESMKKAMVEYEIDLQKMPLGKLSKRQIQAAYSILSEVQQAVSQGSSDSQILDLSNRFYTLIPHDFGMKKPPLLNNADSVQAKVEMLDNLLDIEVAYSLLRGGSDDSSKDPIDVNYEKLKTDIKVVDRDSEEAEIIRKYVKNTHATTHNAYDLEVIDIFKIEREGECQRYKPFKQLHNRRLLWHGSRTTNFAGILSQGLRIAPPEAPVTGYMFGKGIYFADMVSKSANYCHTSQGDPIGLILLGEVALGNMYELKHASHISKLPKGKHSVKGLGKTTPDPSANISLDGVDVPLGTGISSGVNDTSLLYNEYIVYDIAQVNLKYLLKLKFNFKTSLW

Question: For `O=C(COc1ccc(C2=Nn3c(nnc3-c3ccccc3)SC2)cc1)NCCNC(=O)COc1ccc(C2=Nn3c(nnc3-c3ccccc3)SC2)cc1` [8a, N,N′-(Ethane-1,2-diyl)bis(2-(4-(3-phenyl-7H-[1,2,4]triazolo[3,4-b][1,3,4]thiadiazin-6-yl)phenoxy)acetamide)], which IC50 (MCF-7) is on record?
Answer: ≥ 50 µM

Question: For `O=C(COc1ccc(C2=Nn3c(Cc4ccccc4)nnc3SC2)cc1)NCCNC(=O)COc1ccc(C2=Nn3c(Cc4ccccc4)nnc3SC2)cc1` [8b, N,N′-(Ethane-1,2-diyl)bis(2-(4-(3-benzyl-7H-[1,2,4]triazolo[3,4-b][1,3,4]thiadiazin-6-yl)phenoxy)acetamide)], which IC50 (MCF-7) is on record?
Answer: 26.1 µM

Question: `O=C(COc1ccccc1C1=Nn2c(nnc2-c2ccccc2)SC1)NCCNC(=O)COc1ccccc1C1=Nn2c(nnc2-c2ccccc2)SC1` [8c, N,N′-(Ethane-1,2-diyl)bis(2-(2-(3-phenyl-7H-[1,2,4]triazolo[3,4-b][1,3,4]thiadiazin-6-yl)phenoxy)acetamide)] was tested. Which IC50 (MCF-7) did it give?
Answer: 16.1 µM

Question: Which IC50 (MDA-MB-231) does the source give for `Cc1nnc2n1N=C(c1ccccc1OCC(=O)NCCNC(=O)COc1ccccc1C1=Nn3c(C)nnc3SC1)CS2` [8d, N,N′-(Ethane-1,2-diyl)bis(2-(2-(3-methyl-7H-[1,2,4]triazolo[3,4-b][1,3,4]thiadiazin-6-yl)phenoxy)acetamide)] here?
Answer: 0.421 µM

Question: And the IC50 (MCF-7)?
Answer: 2.14 µM

Question: What about the pIC50 (PARP-1) of the same compound?
Answer: 7.70

Question: And the “IC50, nM PARP-1” value (PARP-1; [4])?
Answer: poor inhibitory activities

Question: What about the pIC50 (EGFR) of the same compound?
Answer: 6.91

Question: What about the “IC50, nM EGFR” value (EGFR; [4]) of the same compound?
Answer: poor inhibitory activities

Question: Which IC50 (MCF-7) does the source give for `O=C(COc1ccc(C2=Nn3c(nnc3-c3ccccc3)SC2)cc1)NCCCNC(=O)COc1ccc(C2=Nn3c(nnc3-c3ccccc3)SC2)cc1` [8e, N,N′-(Propane-1,3-diyl)bis(2-(4-(3-phenyl-7H-[1,2,4]triazolo[3,4-b][1,3,4]thiadiazin-6-yl)phenoxy)acetamide)] here?
Answer: 12.7 µM

Question: How did the IC50 (MCF-7) turn out when `Cc1nnc2n1N=C(c1ccc(OCC(=O)NCCCNC(=O)COc3ccc(C4=Nn5c(C)nnc5SC4)cc3)cc1)CS2` [8f, N,N′-(Propane-1,3-diyl)bis(2-(4-(3-methyl-7H-[1,2,4]triazolo[3,4-b][1,3,4]thiadiazin-6-yl)phenoxy)acetamide)] was run?
Answer: 7.12 µM

Question: With `O=C(COc1ccccc1C1=Nn2c(nnc2-c2ccccc2)SC1)NCCCNC(=O)COc1ccccc1C1=Nn2c(nnc2-c2ccccc2)SC1` [8g, N,N′-(Propane-1,3-diyl)bis(2-(2-(3-phenyl-7H-[1,2,4]triazolo[3,4-b][1,3,4]thiadiazin-6-yl)phenoxy)acetamide)] as the compound, how does the IC50 (MCF-7) read?
Answer: 11.2 µM

Question: With `O=C(COc1ccccc1C1=Nn2c(Cc3ccccc3)nnc2SC1)NCCCNC(=O)COc1ccccc1C1=Nn2c(Cc3ccccc3)nnc2SC1` [8h, N,N′-(Propane-1,3-diyl)bis(2-(2-(3-benzyl-7H-[1,2,4]triazolo[3,4-b][1,3,4]thiadiazin-6-yl)phenoxy)acetamide)] as the compound, how does the IC50 (MDA-MB-231) read?
Answer: ≥ 50 µM

Question: What about the IC50 (MCF-7) of the same compound?
Answer: 21.1 µM

Question: `Cc1nnc2n1N=C(c1ccccc1OCC(=O)NCCCNC(=O)COc1ccccc1C1=Nn3c(C)nnc3SC1)CS2` [8i, N,N′-(Propane-1,3-diyl)bis(2-(2-(3-methyl-7H-[1,2,4]triazolo[3,4-b][1,3,4]thiadiazin-6-yl)phenoxy)acetamide)] was tested. Which pIC50 (MCF-10A; 48 h, read-out: IC50 MCF-10A) did it give?
Answer: 4.28

Question: What about the inhibition at 100 µM (MCF-10A; read-out: cell inhibition) of the same compound?
Answer: ~90%

Question: And the IC50 (MCF-7)?
Answer: 1.31 µM

Question: What about the “necrosis, fold compared to control” value (MDA-MB-231 cells [1]) of the same compound?
Answer: 3.14 fold

Question: And the “total apoptosis, fold compared to control” value (MDA-MB-231 cells [1])?
Answer: 38 fold

Question: What about the “late apoptosis (Q2)” value (MDA-MB-231 cells [1]; control 0.18%) of the same compound?
Answer: 19.51%

Question: What about the “early apoptosis (Q4)” value (MDA-MB-231 cells [1]; control 0.63%) of the same compound?
Answer: 11.23%

Question: What about the “total apoptotic cell death” value (MDA-MB-231 cells [1]; control 0.81%) of the same compound?
Answer: 30.74%

Question: And the “necrosis (Q1)” value (MDA-MB-231 cells [1]; control 1.3%)?
Answer: 4.08%

Question: What about the “Bcl-2 gene level, fold change” value (MDA-MB-231 cells [2]; decrease) of the same compound?
Answer: 0.35 fold

Question: What about the “Bax gene level, fold change” value (MDA-MB-231 cells [2]; increase) of the same compound?
Answer: 4.46 fold

Question: What about the “P53 gene level, fold change” value (MDA-MB-231 cells [2]; increase) of the same compound?
Answer: 4.8 fold

Question: What about the “caspase-3 gene level, fold change” value (MDA-MB-231 cells [2]; increase) of the same compound?
Answer: 3.9 fold

Question: What about the “caspase-8 gene level, fold change” value (MDA-MB-231 cells [2]; increase) of the same compound?
Answer: 6.36 fold

Question: What about the “caspase-9 gene level, fold change” value (MDA-MB-231 cells [2]; increase) of the same compound?
Answer: 2.9 fold

Question: And the “cell population at G2/M” value (MDA-MB-231 cells [3])?
Answer: 24.04%

Question: And the pIC50 (EGFR)?
Answer: 7.19

Question: For `O=C(COc1ccc(C2=Nn3c(nnc3-c3ccccc3)SC2)cc1)NCCCCNC(=O)COc1ccc(C2=Nn3c(nnc3-c3ccccc3)SC2)cc1` [8j, N,N′-(Butane-1,4-diyl)bis(2-(4-(3-phenyl-7H-[1,2,4]triazolo[3,4-b][1,3,4]thiadiazin-6-yl)phenoxy)acetamide)], which IC50 (MCF-7) is on record?
Answer: 14.9 µM

Question: How did the IC50 (MCF-7) turn out when `O=C(COc1ccccc1C1=Nn2c(nnc2-c2ccccc2)SC1)NCCCCNC(=O)COc1ccccc1C1=Nn2c(nnc2-c2ccccc2)SC1` [8k, N,N′-(Butane-1,4-diyl)bis(2-(2-(3-phenyl-7H-[1,2,4]triazolo[3,4-b][1,3,4]thiadiazin-6-yl)phenoxy)acetamide)] was run?
Answer: 13.1 µM

Question: For `O=C(COc1ccccc1C1=Nn2cnnc2SC1)NCCCCNC(=O)COc1ccccc1C1=Nn2cnnc2SC1` [8l, N,N′-(Butane-1,4-diyl)bis(2-(2-(7H-[1,2,4]triazolo[3,4-b][1,3,4]thiadiazin-6-yl)phenoxy)-acetamide)], which IC50 (MCF-7) is on record?
Answer: 5.31 µM

Question: What about the pIC50 (PARP-1) of the same compound?
Answer: 8.16

Question: What about the pIC50 (EGFR) of the same compound?
Answer: 7.10

Question: How did the IC50 (MDA-MB-231) turn out when `O=C(COc1ccc(-c2cnc3ccccc3n2)cc1)NCCNC(=O)COc1ccc(-c2cnc3ccccc3n2)cc1` [10a, N,N′-(Ethane-1,2-diyl)bis(2-(4-(quinoxalin-2-yl)phenoxy)acetamide)] was run?
Answer: ≥ 50 µM

Question: What about the IC50 (MCF-7) of the same compound?
Answer: 32 µM

Question: For `Cc1cc2ncc(-c3ccc(OCC(=O)NCCNC(=O)COc4ccc(-c5cnc6cc(C)c(C)cc6n5)cc4)cc3)nc2cc1C` [10b, N,N′-(Ethane-1,2-diyl)bis(2-(4-(6,7-dimethylquinoxalin-2-yl)phenoxy)acetamide)], which IC50 (MCF-7) is on record?
Answer: ≥ 50 µM

Question: How did the IC50 (MCF-7) turn out when `O=C(COc1ccccc1-c1cnc2ccccc2n1)NCCNC(=O)COc1ccccc1-c1cnc2ccccc2n1` [10c, N,N′-(Ethane-1,2-diyl)bis(2-(2-(quinoxalin-2-yl)phenoxy)acetamide)] was run?
Answer: 7.61 µM

Question: What does the source list for `O=C(COc1ccc(-c2cnc3ccccc3n2)cc1)NCCCNC(=O)COc1ccc(-c2cnc3ccccc3n2)cc1` [10d, N,N′-(Propane-1,3-diyl)bis(2-(4-(quinoxalin-2-yl)phenoxy)acetamide)]?
Answer: IC50 (MDA-MB-231): ≥ 50 µM; IC50 (MCF-7): 23.2 µM

Question: Which IC50 (MCF-7) does the source give for `Cc1cc2ncc(-c3ccccc3OCC(=O)NCCCCNC(=O)COc3ccccc3-c3cnc4cc(C)c(C)cc4n3)nc2cc1C` [10e, N,N′-(Butane-1,4-diyl)bis(2-(2-(6,7-dimethylquinoxalin-2-yl)phenoxy)acetamide)] here?
Answer: 31.2 µM

Question: How did the IC50 (MCF-7) turn out when `C#Cc1cccc(Nc2ncnc3cc(OCCOC)c(OCCOC)cc23)c1` [Erlotinib, reference compound] was run?
Answer: 0.32 µM
